Source: publication PMC10718296 (RSC Advances, 2023)
Like-named read-outs stand apart in the source and are kept apart here.

Key:
[1] = system: breast cancer cell line (MCF-7); assay: MTT-based cytotoxicity assay, MCF-7; format: cell-based, human; conditions: read-out: Anticancer (IC50) MCF-7
Procedure, shortened: (§1)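 Cells seeded at 10 000/well in medium with 5% FBS and held 48 h at 37 °C, 5% CO₂, 100% humidity. Test compound at various concentrations added for 48 h under the same conditions, in triplicate, with compound-free medium as control. MTT (5 mg ml⁻¹ solution) added for 4 h at 37 °C, formazan dissolved in DMSO, A570 read. % inhibition = 100 − A(sample)/A(control) × 100.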

[2] = system: human skin cancer cell line (A375); assay: MTT-based cytotoxicity assay, A375; format: cell-based
Procedure, shortened: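 Cells seeded at 10 000/well in medium with 5% FBS, grown 48 h at 37 °C, 5% CO₂, then exposed to test compound at various concentrations (up to 100 μM) for 48 h, in triplicate; medium alone as control. MTT solution (5 mg ml⁻¹) added for 4 h at 37 °C, formazan dissolved in DMSO, absorbance read at 570 nm; inhibition % = 100 − (A sample/A control × 100).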

[3] = system: laryngeal carcinoma cell line (Hep-2); assay: MTT-based cytotoxicity assay, Hep-2; format: cell-based, human; conditions: read-out: Anticancer (IC50) Hep-2
Procedure, shortened: as §1

[4] = system: non-cancerous normal cell (Vero); assay: MTT-based cytotoxicity assay, normal Vero cell; conditions: for Cytotoxicity to non-cancerous cells (in words): cell viability assay up to 100 μM, Fig. 3
Procedure, shortened: as §1

[5] = system: hepatocellular carcinoma cell line (HepG2); assay: MTT-based cytotoxicity assay, HepG2; format: cell-based, human; conditions: read-out: Anticancer (IC50) HepG2
Procedure, shortened: as §1

[6] = MTT, 48 hours, average of three independent experiments
[7] = Homo sapiens, A-375, 48 h, read-out: Anticancer (IC50) A375, MTT, 48 hours, average of three independent experiments

| Compound | IC50 [1, 6] [µM] | IC50 ([2]; read-out: Anticancer (IC50) A375, MTT, 48 hours, average of three independent experiments) [µM] | IC50 [3, 6] [µM] | IC50 ([4]; read-out: Anticancer (IC50) Vero, MTT, 48 hours, non-cancerous normal cell, average of three independent experiments) [µM] | IC50 [5, 6] [µM] | IC50 ([1]; Homo sapiens, MCF7, 48 h) [µM] | IC50 [2, 7] [µM] | IC50 ([3]; Homo sapiens, HEp-2, 48 h) [µM] | IC50 ([5]; Homo sapiens, HepG2, 48 h) [µM] | Cytotoxicity to non-cancerous cells (in words) [4] |
| --- | --- | --- | --- | --- | --- | --- | --- | --- | --- | --- |
| 2-(2-Nitrophenyl)imidazo[1,2-a]pyrazin-3-amine [10l] | 80 ± 4.53 | 27 ± 5 | 64 ± 2.45 | 67 ± 4.54 | 32 ± 4.64 |  |  |  |  |  |
| CC(C)(C)Nc1c(-c2ccc([N+](=O)[O-])cc2)nc2cnccn12 [10a, N-(tert-Butyl)-2-(4-nitrophenyl)imidazo[1,2-a]pyrazin-3-amine] |  |  |  |  |  | > 100 | 36 ± 3.1 | 50 ± 3.42 | 40 ± 2.52 |  |
| CC(C)(C)Nc1c(-c2ccc(N)cc2)nc2cnccn12 [10b, 2-(4-Aminophenyl)-N-(tert-butyl)imidazo[1,2-a]pyrazin-3-amine] |  |  |  |  |  | 21 ± 1.64 | 16 ± 0.96 | 20 ± 1.64 | 18 ± 1.32 | non-toxic to non-cancerous cells |
| Nc1c(-c2ccc([N+](=O)[O-])cc2)nc2cnccn12 [10c, 2-(4-Nitrophenyl)imidazo[1,2-a]pyrazin-3-amine] |  |  |  |  |  | 40 ± 3.8 | 24 ± 2.48 | 45 ± 1.6 | 30 ± 1.43 |  |
| Nc1ccc(-c2nc3cnccn3c2N)cc1 [10d, 2-(4-Aminophenyl)imidazo[1,2-a]pyrazin-3-amine] |  |  |  |  |  | 30 ± 3.32 | 25 ± 1.45 | 38 ± 2.2 | 34 ± 2.64 |  |
| CC(C)(C)Nc1c(-c2ccccc2[N+](=O)[O-])nc2cnccn12 [10e, N-(tert-Butyl)-2-(2-nitrophenyl)imidazo[1,2-a]pyrazin-3-amine] |  |  |  |  |  | 100 ± 8.64 | 34 ± 3.2 | 80 ± 1.37 | 40 ± 2.52 |  |
| CC(C)(C)Nc1c(-c2ccccc2N)nc2cnccn12 [10f, 2-(2-Aminophenyl)-N-(tert-Butyl)imidazo[1,2-a]pyrazin-3-amine] |  |  |  |  |  | 26 ± 2.38 | 20 ± 1.57 | 25 ± 5.2 | 20 ± 4.64 |  |
| Nc1ccccc1-c1nc2cnccn2c1N [10g, 2-(2-Aminophenyl)imidazo[1,2-a]pyrazin-3-amine] |  |  |  |  |  | 30 ± 1.24 | 20 ± 5.8 | 22 ± 2.15 | 25 ± 4.54 |  |
| CN(C)c1ccc(-c2nc3cnccn3c2NC(C)(C)C)cc1 [10h, N-(tert-Butyl)-2-(4-(dimethylamino)phenyl)imidazo[1,2-a]pyrazin-3-amine] |  |  |  |  |  | 50 ± 6.41 | 30 ± 2.84 | 45 ± 0.5 | 34 ± 5.5 |  |
| CN(C)c1ccc(-c2nc3cnccn3c2N)cc1 [10i, 2-(4-(Dimethylamino)phenyl)imidazo[1,2-a]pyrazin-3-amine] |  |  |  |  |  | 17 ± 0.52 | 16 ± 1.2 | 28 ± 3.1 | 26 ± 0.9 | non-toxic to non-cancerous cells |
| O=[N+]([O-])c1ccc(-c2nc3cnccn3c2NC2CCCCC2)cc1 [10j, N-Cyclohexyl-2-(4-nitrophenyl)imidazo[1,2-a]pyrazin-3-amine] |  |  |  |  |  | 24 ± 0.15 | 25 ± 5.41 | 44 ± 6.4 | 40 ± 1.4 |  |
| Nc1ccc(-c2nc3cnccn3c2NC2CCCCC2)cc1 [10k, 2-(4-Aminophenyl)-N-cyclohexylimidazo[1,2-a]pyrazin-3-amine] |  |  |  |  |  | 65 ± 2.41 | 30 ± 1.5 | 34 ± 4.56 | 28 ± 2.48 |  |
| Nc1ccccc1-c1nc2cnccn2c1NC1CCCCC1 [10m, 2-(2-Aminophenyl)-N-cyclohexylimidazo[1,2-a]pyrazin-3-amine] |  |  |  |  |  | 44 ± 2.68 | 23 ± 1.5 | 28 ± 4.28 | 20 ± 2.15 |  |
| CC(C)(C)Nc1c(-c2ccc([N+](=O)[O-])cc2)nc2ccccn12 [12a, N-(tert-Butyl)-2-(4-nitrophenyl)imidazo[1,2-a]pyridin-3-amine] |  |  |  |  |  | 55 ± 5.25 | 45 ± 2.5 | 32 ± 5.5 | 30 ± 2.5 |  |
| CC(C)(C)Nc1c(-c2ccc(N)cc2)nc2ccccn12 [12b, 2-(4-Aminophenyl)-N-(tert-butyl)imidazo[1,2-a]pyridin-3-amine] |  |  |  |  |  | 11 ± 0.5 | 11 ± 0.07 | 11 ± 0.8 | 13 ± 1.2 | non-toxic to non-cancerous cells |
| Nc1c(-c2ccc([N+](=O)[O-])cc2)nc2ccccn12 [12c, 2-(4-Nitrophenyl)imidazo[1,2-a]pyridin-3-amine] |  |  |  |  |  | > 100 | 50 ± 1.8 | 35 ± 2.4 | 48 ± 4.8 |  |
| Nc1ccc(-c2nc3ccccn3c2N)cc1 [12d, 2-(4-Aminophenyl)imidazo[1,2-a]pyridin-3-amine] |  |  |  |  |  | 50 ± 1.82 | 38 ± 2.4 | 20 ± 5.8 | 35 ± 2.5 |  |
| CC(C)(C)Nc1c(-c2ccccc2[N+](=O)[O-])nc2ccccn12 [12e, N-(tert-Butyl)-2-(2-nitrophenyl)imidazo[1,2-a]pyridin-3-amine] |  |  |  |  |  | > 100 | > 100 | 55 ± 0.4 | 62 ± 4.8 |  |
| CC(C)(C)Nc1c(-c2ccccc2N)nc2ccccn12 [12f, 2-(2-Aminophenyl)-N-(tert-butyl)imidazo[1,2-a]pyridin-3-amine] |  |  |  |  |  | 24 ± 5.8 | 28 ± 1.5 | 28 ± 5 | 32 ± 0.1 |  |
| Nc1c(-c2ccccc2[N+](=O)[O-])nc2ccccn12 [12g, 2-(2-Nitrophenyl)imidazo[1,2-a]pyridin-3-amine] |  |  |  |  |  | > 100 | 62 ± 2.4 | 50 ± 5.2 | > 100 |  |
| Nc1ccccc1-c1nc2ccccn2c1N [12h, 2-(2-Aminophenyl)imidazo[1,2-a]pyridin-3-amine] |  |  |  |  |  | 61 ± 2.4 | 55 ± 1.5 | 44 ± 1.4 | 54 ± 1.5 |  |
| CN(C)c1ccc(-c2nc3ccccn3c2NC(C)(C)C)cc1 [12i, N-(tert-Butyl)-2-(4-(dimethylamino)phenyl)imidazo[1,2-a]pyridin-3-amine] |  |  |  |  |  | 17 ± 0.92 | 12 ± 0.7 | 20 ± 2.7 | 19 ± 1.3 | non-toxic to non-cancerous cells |
| CN(C)c1ccc(-c2nc3ccccn3c2N)cc1 [12j, 2-(4-(Dimethylamino)phenyl)imidazo[1,2-a]pyridin-3-amine] |  |  |  |  |  | 30 ± 5 | 25 ± 1.4 | 45 ± 5 | 35 ± 4.8 |  |
| O=[N+]([O-])c1ccc(-c2nc3ccccn3c2NC2CCCCC2)cc1 [12k, N-Cyclohexyl-2-(4-nitrophenyl)imidazo[1,2-a]pyridin-3-amine] |  |  |  |  |  | 52 ± 0.8 | 41 ± 5 | 30 ± 8 | 40 ± 1.5 |  |
| Nc1ccc(-c2nc3ccccn3c2NC2CCCCC2)cc1 [12l, 2-(4-Aminophenyl)-N-cyclohexylimidazo[1,2-a]pyridin-3-amine] |  |  |  |  |  | 35 ± 1.5 | 30 ± 0.1 | 20 ± 5.2 | 25 ± 0.2 |  |
| COc1cccc2c1C(=O)c1c(O)c3c(c(O)c1C2=O)C[C@@](O)(C(=O)CO)C[C@@H]3O[C@H]1C[C@H](N)[C@H](O)[C@H](C)O1 [Doxorubicin, reference compound] |  |  |  |  |  | 0.85 ± 0.02 | 5.16 | 10 ± 0.5 | 1.5 ± 0.09 |  |
